Measured values taken from ChEMBL document CHEMBL3865830, “Multifunctional diamine AGE/ALE inhibitors with potential therapeutical properties against Alzheimer's disease” (Eur J Med Chem, 2016).

Assays:
[1] = Antioxidant activity assessed as inhibition of AAPH-induced peroxyl radical generation measured as trolox equivalent at 10 uM preincubated for 30 mins followed by AAPH addition measured evey 60 secs for 60 cycles by ORAC-FL assay; type: functional; settings: in the assay text read “90 secs” for “60 secs”
Procedure, shortened: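 Fluorescein (12 nM) preincubated with compound (1-20 µM) or Trolox standard (1-50 µM) in D-PBS, at least 30 min at 37 °C. Reaction started with AAPH (30 mM). Fluorescence (ex 485/em 520 nm) read every 90 s for 60 cycles. Net AUC is converted to Trolox equivalents via the Trolox calibration line. Values are reported at 10 µM, from at least three independent experiments in triplicate.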

[2] = Metal chelating activity of compound assessed as compound-Cu2+ complex formation at 2 mM after 10 mins in presence of CuSO4.5H2O by complexometric indicator murexide based UV-Vis spectrophotometric analysis; type: physicochemical; settings: 2000 µM
Procedure, shortened: (§1)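 Compound (0.02-2 mM) incubated with CuSO4 (120 µM) for 10 min at rt, in 10 mM hexamine/HCl with 10 mM KCl (pH 5.0), or in buffer/MeOH 75:25 for poorly soluble compounds. Murexide added, 1 min more. The A485/A520 ratio gives free Cu2+ from a CuSO4 calibration curve (0-125 µM). % chelation is taken by difference from the no-compound control; triplicates.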

[3] = Metal chelating activity of compound assessed as compound-Cu2+ complex formation at 0.05 mM after 10 mins in presence of CuSO4.5H2O by complexometric indicator murexide based UV-Vis spectrophotometric analysis; type: physicochemical; settings: 50 µM; procedure, shortened: as §1
[4] = Metal chelating activity of compound assessed as compound-Cu2+ complex formation at 0.5 mM after 10 mins in presence of CuSO4.5H2O by complexometric indicator murexide based UV-Vis spectrophotometric analysis; type: physicochemical; settings: 500 µM; procedure, shortened: as §1
[5] = Metal chelating activity of compound assessed as compound-Cu2+ complex formation at 0.08 mM after 10 mins in presence of CuSO4.5H2O by complexometric indicator murexide based UV-Vis spectrophotometric analysis; type: physicochemical; settings: 80 µM; procedure, shortened: as §1
[6] = Metal chelating activity of compound assessed as compound-Cu2+ complex formation at 0.1 mM after 10 mins in presence of CuSO4.5H2O by complexometric indicator murexide based UV-Vis spectrophotometric analysis; type: physicochemical; settings: 100 µM; procedure, shortened: as §1
[7] = Metal chelating activity of compound assessed as compound-Cu2+ complex formation at 200 uM after 10 mins in presence of CuSO4.5H2O by complexometric indicator murexide based UV-Vis spectrophotometric analysis; type: physicochemical; procedure, shortened: as §1
[8] = Metal chelating activity of compound assessed as compound-Cu2+ complex formation at 1 mM after 10 mins in presence of CuSO4.5H2O by complexometric indicator murexide based UV-Vis spectrophotometric analysis; type: physicochemical; settings: 1000 µM; procedure, shortened: as §1
[9] = Metal chelating activity of compound assessed as compound-Cu2+ complex formation at 0.02 mM after 10 mins in presence of CuSO4.5H2O by complexometric indicator murexide based UV-Vis spectrophotometric analysis; type: physicochemical; settings: 20 µM; procedure, shortened: as §1
Rattus norvegicus = organism: Rattus norvegicus; test: Cytotoxicity against rat […] PC12 cells assessed as reduction in cell viability at 10 to 100 uM after 24 hrs by WST8-based CCK8 assay; type: toxicity; settings: pc-12, 24 h
Procedure, shortened: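 PC12 Adh cells (rat pheochromocytoma-derived) grown in F-12K with 2.5% FBS, 15% horse serum and pen/strep at 37 °C, 5% CO2. Seeded at 5×10^3 cells/well; treated at 80% confluency with 10 or 100 µM for 24 h. 10% DMSO served as positive cytotoxicity control. CCK-8 added for 1 h at 37 °C, absorbance read at 450 nm. Viability given as % of untreated cells; at least three experiments in triplicate.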

[10] = Reactive carbonyl species trapping activity of compound assessed as MGO adduct formation at 10 mM preincubated for 24 hrs with MGO measured after 0.25 hrs by LCMS analysis; type: physicochemical; settings: 10000 µM
[11] = Reactive carbonyl species trapping activity of compound assessed as MDA adduct formation at 10 mM preincubated for 24 hrs with MDA measured after 1 hr by LCMS analysis; type: physicochemical; settings: 10000 µM
[12] = Reactive carbonyl species trapping activity of compound assessed as MDA adduct formation at 10 mM preincubated for 24 hrs with MDA measured after 5 hrs by LCMS analysis; type: physicochemical; settings: 10000 µM
[13] = Reactive carbonyl species trapping activity of compound assessed as MDA adduct formation at 10 mM preincubated for 24 hrs with MDA measured after 24 hrs by LCMS analysis; type: physicochemical; settings: 10000 µM
[14] = Reactive carbonyl species trapping activity of compound assessed as MGO adduct formation at 10 mM preincubated for 24 hrs with MGO measured after 1 hr by LCMS analysis; type: physicochemical; settings: 10000 µM
[15] = Reactive carbonyl species trapping activity of compound assessed as MDA adduct formation at 10 mM preincubated for 24 hrs with MDA measured after 0.5 hrs by LCMS analysis; type: physicochemical; settings: 10000 µM
[16] = Reactive carbonyl species trapping activity of compound assessed as MGO adduct formation at 10 mM preincubated for 24 hrs with MGO measured after 5 hrs by LCMS analysis; type: physicochemical; settings: 10000 µM
[17] = Reactive carbonyl species trapping activity of compound assessed as MGO adduct formation at 10 mM preincubated for 24 hrs with MGO measured after 15 mins by LCMS analysis; type: physicochemical; settings: 0.25 h, 10000 µM
[18] = Reactive carbonyl species trapping activity of compound assessed as MGO adduct formation at 10 mM preincubated for 24 hrs with MGO measured after 24 hrs by LCMS analysis; type: physicochemical; settings: 10000 µM
[19] = Reactive carbonyl species trapping activity of compound assessed as MDA adduct formation at 10 mM preincubated for 24 hrs with MDA measured after 0.25 hrs by LCMS analysis; type: physicochemical; settings: 10000 µM
[20] = Reactive carbonyl species trapping activity of compound assessed as MGO adduct formation at 10 mM preincubated for 24 hrs with MGO measured after 0.5 hrs by LCMS analysis; type: physicochemical; settings: 10000 µM

SMILES | Activity (umolequiv/umol) [1] | Activity [2] [%] | Activity [3] [%] | Activity [4] [%] | Activity [5] [%] | Activity [6] [%] | Activity [7] [%] | Activity [8] [%] | Activity [9] [%] | Activity (Rattus norvegicus) | Activity [10] [%] | Activity [11] [%] | Activity [12] [%] | Activity [13] [%] | Activity [14] [%] | Activity [15] [%] | Activity [16] [%] | Activity [17] [%] | Activity [18] [%] | Activity [19] [%] | also measured
COc1cc(/C=C/C(=O)N2CCN(C(=O)CCC(N)CN)CC2)ccc1O.Cl.Cl (centres undefined) | 2.05 | 81.81 | 14.92 | 61.66 | 22.44 | 28.75 | 45.61 | 71.51 | 3.3 | Non-Toxic |  |  |  |  |  |  |  |  |  |  | 
Cl.Cl.NCC(N)CCCCNC(=O)c1cc(O)c(O)c(O)c1 (centres undefined) | 2.59 | 88.48 | 31.34 | 93.72 | 50.28 | 61.98 | 87.39 | 93.82 | 14.24 | Non-Toxic | 90 | 84 | 87 | 81 | 93 | 80 | 89 | 90 | 95 |  | 
Cl.Cl.NCC(N)CCCCNC(=O)CCn1cccc(O)c1=O (centres undefined) | 1.21 | 87.04 | 24.51 | 81.17 | 34.87 | 41.17 | 62.77 | 85.56 | 12.05 | Non-Toxic | 98 | 69 | 73 | 95 |  |  | 99 | 98 | 100 | 65 | Activity [20]: 96%
Cc1c(C)c2c(c(C)c1O)CCC(C)(C(=O)O)O2 (centres undefined) | 1 |  |  |  |  |  |  |  |  |  |  |  |  |  |  |  |  |  |  |  | 
CCCCN1CCN(C(=O)C(N)CN)CC1.Cl.Cl (centres undefined) |  | 62.53 | 10.28 | 43.56 | 14.87 | 16.55 | 27.68 | 53.27 | 3.22 |  | 59 |  | 77 | 62 | 70 | 65 | 93 | 59 | 100 | 62 | 
NCCN [ETHYLENEDIAMINE] |  | 100 | 44.49 | 100 | 64.61 | 69.82 | 100 | 100 | 18.81 |  |  |  |  |  |  |  |  |  |  |  | 
Cl.Cl.NCC(N)CCC(=O)N1CCN(C(=O)c2cc(O)c(O)c(O)c2)CC1 (centres undefined) | 0.89 | 76.14 | 14 | 74.33 | 22.88 | 29.96 | 52.75 | 78.48 | 5.71 | Non-Toxic | 81 | 68 | 69 | 87 | 87 | 67 | 88 | 81 | 100 | 50 | Activity [20]: 85%
Cl.Cl.NCC(N)C(=O)N1CCNCC1 (centres undefined) | 0 | 62.15 | 7.07 | 40.27 | 10.65 | 13.97 | 23.6 | 51.61 | 3.25 | Non-Toxic |  | 100 | 100 | 100 | 37 | 100 | 51 |  | 82 | 100 | Activity [20]: 33%
Cl.Cl.NCC(N)CC(=O)N1CCN(C(=O)CCn2cccc(O)c2=O)CC1 (centres undefined) | 0.58 | 78.98 | 18.5 | 68.5 | 27.53 | 30.74 | 50.25 | 75.14 | 10.33 | Toxic | 99 | 87 | 92 | 91 | 99 |  | 99 | 99 | 99 | 75 | Activity [20]: 97%
NCCC(=O)N[C@@H](Cc1cnc[nH]1)C(=O)O [CARNOSINE] |  | 41.7 | 0 | 5.39 | 0.38 | 0.72 | 1.53 | 16.92 | 0.73 |  | 46 | 40 | 38 | 66 |  | 32 | 58 | 46 | 59 | 23 | Activity [20]: 51%
Cl.Cl.NCC(N)CCCCNC(=O)CCn1cccc(OCc2ccccc2)c1=O (centres undefined) |  | 67.84 | 12.05 | 51.43 | 19.27 | 21.41 | 33.91 | 61.48 | 6.59 |  |  |  |  |  |  |  |  |  |  |  | 
COc1cc(/C=C/C(=O)NCCCCC(N)CN)ccc1O.Cl.Cl (centres undefined) | 1.5 | 59.06 | 7.96 | 42.89 | 12.17 | 15.88 |  | 52.15 | 5.39 | Non-Toxic | 100 | 17 | 24 | 100 | 100 | 17 | 100 | 100 | 100 | 17 | Activity [20]: 100%
NCCC(=O)N[C@@H](Cc1c[nH]cn1)C(=O)O | 0.08 |  |  |  |  |  |  |  |  |  |  |  |  |  |  |  |  |  |  |  | 
CC(C)(C)OC(=O)NCC(CCCCNC(=O)CCn1cccc(O)c1=O)NC(=O)OC(C)(C)C.Cl.Cl (centres undefined) |  | 94.72 | 19.87 | 76.54 | 30.19 | 34.48 | 54.61 | 89.96 | 11.08 |  |  |  |  |  |  |  |  |  |  |  | 
